Experiments:
[1] = folding enthalpy; higher = less favourable; fluorescence melt of hairpins on a sequencing array, two-state fit; settings: sodium 0.088 M
In short: (§1)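 Melting temperature and folding enthalpy were derived from bootstrapped two-state fits. The fitted temperatures were raised by 9.35 °C to agree with UV melts, and four replicates were combined by inverse variance. The underlying data were Cy3 fluorescence images of library hairpins, with annealed Cy3 and quencher oligos, on a sequenced MiSeq flow cell in 50 mM Na-HEPES pH 8.0, 25 mM NaCl, taken in 2.5 °C steps up to 60 °C, normalised to pre-quench Cy3 and to control constructs.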

[2] = melting temperature; fluorescence melt of hairpins on a sequencing array, two-state fit, raised by 9.35 °C to match UV melts; settings: sodium 0.088 M
In short: as §1

Sequence	folding enthalpy [1]	Tm [2]
GCAAGGCGAAAGCTATGC (((..((....))..)))	-20.8 kcal/mol	42.4 °C
GCAAGGCGAAAGCTTTGC ((((.((....)).))))	-39 kcal/mol	63.9 °C
GCAAGTCCGAAAGGATGC (((..(((....))))))	-16.1 kcal/mol	37.7 °C
GCAAGTGGAAACACCTGC (((.(((....))).)))	-25.3 kcal/mol	40.5 °C
GCAATCCGAAAGGATGC (((.(((....))))))	-26 kcal/mol	56.4 °C
GCAATCGAAAGATTCTGC ((((((....)))..)))	-16 kcal/mol	33.7 °C
GCAATCGAAAGATTGTGC ((((((....)))..)))	-27.1 kcal/mol	51.1 °C
GCAATCGCGAAAGCGTGC (((..(((....))))))	-12.5 kcal/mol	44 °C
GCAATCGGAAACAATTGC (((((.(....).)))))	-27.9 kcal/mol	38 °C
GCAATCGGAAACGACTGC (((.(((....))).)))	-28.9 kcal/mol	45.1 °C
GCAATCTCGAAAGAGTGC (((..(((....))))))	-24.5 kcal/mol	43.2 °C
GCAATGCGAAAGCACCGC ((..(((....)))..))	-9.88 kcal/mol	33 °C
GCAATGCGAAAGCCCTGC (((..((....))..)))	-10.3 kcal/mol	28.4 °C
GCAATGCGAAAGCCTCGC ((.(.((....)).).))	-10.9 kcal/mol	31.5 °C
GCAATGCGAAAGCGCTGC (((..((....))..)))	-20 kcal/mol	49.2 °C
GCAATGCGAAAGCTATGC (((..((....))..)))	-20.4 kcal/mol	50.6 °C
GCAATGCGAAAGCTTCGC ((.(.((....)).).))	-11.9 kcal/mol	44 °C
GCAATGCGAAAGCTTGGC ((.(.((....)).).))	-19.1 kcal/mol	40.6 °C
GCAATGTCGAAAGACTGC (((..(((....))))))	-20.3 kcal/mol	44.9 °C

Sequence	folding enthalpy [1]	Tm [2]
GCAATTCGAAAGAAATGC (((.(((....))).)))	-36.8 kcal/mol	46.1 °C
GCAATTCGAAAGAATGC (((.(((....))))))	-29.3 kcal/mol	48.1 °C
GCACAACGAAAGTTATGC (((.(((....))).)))	-34.9 kcal/mol	44.5 °C
GCACAACGAAAGTTCTGC (((.(((....))).)))	-26.1 kcal/mol	36.8 °C
GCACAAGCGAAAGCTTGC (((..(((....))))))	-7.33 kcal/mol	37.8 °C
GCACACCGAAAGGTATGC (((.(((....))).)))	-32.8 kcal/mol	50.8 °C
GCACACCGAAAGGTCTGC (((.(((....))).)))	-26.5 kcal/mol	47 °C
GCACACGAAAGTGAGTGC ((((((....)))..)))	-30.9 kcal/mol	51.7 °C
GCACACGCGAAAGCGTGC (((..(((....))))))	-5.12 kcal/mol	45 °C
GCACACGGAAACATGCGC ((.((.(....).)).))	-19.6 kcal/mol	30.2 °C
GCACACGGAAACGTATGC (((.(((....))).)))	-28 kcal/mol	45.2 °C
GCACACGGAAACGTGTAC (.(((((....))))).)	-13.8 kcal/mol	41.2 °C
GCACAGCGAAAGCAGTGC ((((.((....)).))))	-34.1 kcal/mol	69.2 °C
GCACAGCGAAAGCCATGC (((..((....))..)))	-11.9 kcal/mol	38 °C
GCACAGCGAAAGCCGAGC ((.(.((....)).).))	-12.6 kcal/mol	39.3 °C
GCACAGCGAAAGCCGTGC ((((.((....)).))))	-24.4 kcal/mol	65.6 °C
GCACAGCGAAAGCGGGGC ((.(.((....)).).))	-34.6 kcal/mol	65.9 °C
GCACAGCGAAAGCTAGGC ((..(((....)))..))	-15.4 kcal/mol	45.2 °C

Source: the array DNA melting data of Ke et al. (doi:10.1101/2024.01.08.574731)
